Measurements published in ChEMBL document CHEMBL1151833, “Cytotoxic oleanane triterpene saponins from Albizia chinensis” (J Nat Prod, 2009).

How the values were obtained:
[1] = system: Bel-7402; assay: Cytotoxicity against human Bel7402 cells after 96 hrs by MTT assay; format: functional, cell-based; conditions: Bel-7402, 96 h
Outline: (§1)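 Cells kept in RPMI 1640 with 10% FBS, penicillin and streptomycin, at 37 °C in 5% CO2. Seeded at 1.5 × 10^3 cells per well and left 24 h. Compounds added in DMSO, five concentrations over a final 0.01-10 […], each in three parallel wells, for 96 h. MTT (0.2%) added for 4 h, formazan dissolved in DMSO, read at 570 nm. IC50 taken from dose-response curves as 50% loss of optical density versus DMSO control.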

[2] = Toxicity in rabbit erythrocytes assessed as hemolytic activity; format: cell-based, Oryctolagus cuniculus, Erythrocyte
Outline: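 Rabbit erythrocytes prepared by the Chinese Pharmacopoeia method. Compounds tested at 0.01, 0.05, 0.1, 0.5, 2.5, 10 and 100 µM using a procedure adapted from the literature. Result given as HC50.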

[3] = system: HCT-8; assay: Cytotoxicity against human HCT8 cells after 96 hrs by MTT assay; format: functional, cell-based; conditions: HCT-8, 96 h; outline: as §1
[4] = system: BGC-823; assay: Cytotoxicity against human BGC823 cells after 96 hrs by MTT assay; format: functional, cell-based; conditions: BGC-823, 96 h; outline: as §1
[5] = system: A549; assay: Cytotoxicity against human A549 cells after 96 hrs by MTT assay; format: functional, cell-based; conditions: A549, 96 h; outline: as §1
[6] = system: A2780; assay: Cytotoxicity against human A2780 cells after 96 hrs by MTT assay; format: functional, cell-based; conditions: A2780, 96 h; outline: as §1

## C=C[C@](C)(CC/C=C(\CO)C(=O)O[C@H]1[C@H](O[C@](C)(C=C)CC/C=C(\C)C(=O)O[C@H]2[C@H](O)[C@@H](O)[C@H](O[C@](C)(C=C)CC/C=C(\CO)C(=O)O[C@H]3C[C@]4(C(=O)O[C@@H]5O[C@H](CO)[C@@H](O)[C@H](O)[C@H]5O[C@@H]5O[C@@H](C)[C@H](O[C@@H]6O[C@@H](CO)[C@H](O)[C@H]6O)[C@@H](O[C@@H]6O[C@H](CO)[C@@H](O)[C@H](O)[C@H]6O)[C@H]5O)[C@H](O)C[C@]5(C)C(=CC[C@@H]6[C@@]7(C)CC[C@H](O[C@@H]8O[C@H](CO[C@@H]9O[C@H](C)[C@H](O)[C@H](O)[C@H]9O[C@@H]9OC[C@@H](O)[C@H](O)[C@H]9O)[C@@H](O)[C@H](O)[C@H]8O)C(C)(C)[C@@H]7CC[C@]65C)[C@@H]4CC3(C)C)O[C@@H]2C)O[C@H](C)[C@@H](O)[C@@H]1O)O[C@@H]1O[C@H](C)[C@@H](O)[C@H](O)[C@H]1O [ALBIZOSIDE A]
[1]
  IC50: 2600 nM
[2]
  HC50: 400 nM
[3]
  IC50: 5600 nM
[4]
  IC50: 1600 nM
[5]
  IC50: 1900 nM
[6]
  IC50: 1300 nM

## C=C[C@](C)(CC/C=C(\CO)C(=O)O[C@H]1[C@H](O[C@](C)(C=C)CC/C=C(\C)C(=O)O[C@H]2[C@H](O)[C@@H](O)[C@H](O[C@](C)(C=C)CC/C=C(\CO)C(=O)O[C@H]3C[C@]4(C(=O)O[C@@H]5O[C@H](CO)[C@@H](O)[C@H](O)[C@H]5O[C@@H]5O[C@@H](C)[C@H](O[C@@H]6O[C@@H](CO)[C@H](O)[C@H]6O)[C@@H](O[C@@H]6O[C@H](CO)[C@@H](O)[C@H](O)[C@H]6O)[C@H]5O)[C@H](O)C[C@]5(C)C(=CC[C@@H]6[C@@]7(C)CC[C@H](O[C@@H]8O[C@H](CO[C@@H]9O[C@H](C)[C@H](O)[C@H](O)[C@H]9O[C@@H]9OC[C@@H](O)[C@H](O)[C@H]9O)[C@@H](O)[C@H](O)[C@H]8O[C@@H]8O[C@H](CO)[C@@H](O)[C@H](O)[C@H]8O)C(C)(C)[C@@H]7CC[C@]65C)[C@@H]4CC3(C)C)O[C@@H]2C)O[C@H](C)[C@@H](O)[C@@H]1O)O[C@@H]1O[C@H](C)[C@@H](O)[C@H](O)[C@H]1O [ALBIZOSIDE B]
[1]
  IC50: 1300 nM
[2]
  HC50: 700 nM
[3]
  IC50: 1300 nM
[4]
  IC50: 3800 nM
[5]
  IC50: 300 nM
[6]
  IC50: 1200 nM

## C=C[C@](C)(CC/C=C(\C)C(=O)O[C@H]1[C@H](O)[C@@H](O)[C@H](O[C@](C)(C=C)CC/C=C(\CO)C(=O)O[C@H]2C[C@]3(C(=O)O[C@@H]4O[C@H](CO)[C@@H](O)[C@H](O)[C@H]4O[C@@H]4O[C@@H](C)[C@H](O[C@@H]5O[C@@H](CO)[C@H](O)[C@H]5O)[C@@H](O[C@@H]5O[C@H](CO)[C@@H](O)[C@H](O)[C@H]5O)[C@H]4O)[C@H](O)C[C@]4(C)C(=CC[C@@H]5[C@@]6(C)CC[C@H](O[C@@H]7O[C@H](CO[C@@H]8OC[C@H](O)[C@H](O)[C@H]8O[C@@H]8OC[C@@H](O)[C@H](O)[C@H]8O)[C@@H](O)[C@H](O)[C@H]7O[C@@H]7O[C@H](CO)[C@@H](O)[C@H](O)[C@H]7O)C(C)(C)[C@@H]6CC[C@]54C)[C@@H]3CC2(C)C)O[C@@H]1C)O[C@@H]1O[C@H](C)[C@@H](O)[C@H](O)[C@H]1O [ALBIZOSIDE C]
[1]
  IC50: 400 nM
[2]
  HC50: 700 nM
[3]
  IC50: 400 nM
[4]
  IC50: 1700 nM
[5]
  IC50: 10 nM
[6]
  IC50: 300 nM

## CC[C@@]1(O)C(=O)OCc2c1cc1n(c2=O)Cc2cc3ccccc3nc2-1 [CAMPTOTHECIN]
[6]
  IC50: 300 nM

## C=C[C@](C)(CC/C=C(\CO)C(=O)O[C@H]1C[C@]2(C(=O)O[C@@H]3O[C@H](CO)[C@@H](O)[C@H](O)[C@H]3O[C@@H]3O[C@@H](C)[C@H](O[C@@H]4O[C@@H](CO)[C@H](O)[C@H]4O)[C@@H](O[C@@H]4O[C@H](CO)[C@@H](O)[C@H](O)[C@H]4O)[C@H]3O)[C@H](O)C[C@]3(C)C(=CC[C@@H]4[C@@]5(C)CC[C@H](O[C@@H]6O[C@H](CO[C@@H]7O[C@H](C)[C@H](O)[C@H](O)[C@H]7O[C@@H]7OC[C@@H](O)[C@H](O)[C@H]7O)[C@@H](O)[C@H](O)[C@H]6O)C(C)(C)[C@@H]5CC[C@]43C)[C@@H]2CC1(C)C)O[C@@H]1O[C@H](C)[C@@H](O)[C@H](O)[C@H]1O [PROSAPOGENIN 10]
[1]
  IC50: > 10000 nM
[2]
  HC50: 128000 nM
[3]
  IC50: > 10000 nM
[4]
  IC50: > 10000 nM
[5]
  IC50: > 10000 nM
[6]
  IC50: > 10000 nM
